Results reported in ChEMBL document CHEMBL5360637, “Ravidomycin Analogs from Streptomyces sp. Exhibit Altered Antimicrobial and Cytotoxic Selectivity” (J Nat Prod, 2023).
Values after ≈ are worked out from the molar mass of the structure shown.

Experiments:
[1] = tested on: Staphylococcus aureus; assay: Antibacterial activity against Staphylococcus aureus Newman assessed as bacterial growth inhibition incubated for 24 hrs by microtiter plate reader analysis; type: functional
How it was run: (§1)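 Broth microdilution in Mueller-Hinton broth (P. aeruginosa PAO1 is the mexAB-oprM strain). Overnight cultures were diluted 1:1000 and 200 μL was added to wells holding 2 μL of compound in DMSO. Plates were incubated 24 h at room temperature under room fluorescent light, then OD600 was read. MIC was taken as the lowest concentration keeping OD600 from rising above 0.1.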

[2] = tested on: Pseudomonas aeruginosa; assay: Antibacterial activity against Pseudomonas aeruginosa PAO1 assessed as bacterial growth inhibition incubated for 24 hrs by microtiter plate reader analysis; type: functional; how it was run: as §1
[3] = tested on: Candida albicans; assay: Antifungal activity against Candida albicans SC5314 assessed as bacterial growth inhibition incubated for 24 hrs by microtiter plate reader analysis; type: functional
How it was run: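 C. albicans was grown in RPMI 1640 with 165 mM MOPS, pH 7.0. Overnight culture was diluted 1:1000 and 200 μL was added to wells holding 2 μL of compound in DMSO. Plates were incubated 24 h at room temperature under room fluorescent light, then OD600 was read. MIC was the lowest concentration preventing OD600 from exceeding 0.1.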

[4] = tested on: HCC1806; assay: Cytotoxicity against human HCC1806 cells assessed as reduction in cell viability incubated for 72 hrs by Cell-titer glo assay; type: functional, cell-based; details: HCC1806, 72 h
How it was run: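 HCC1806 cells were grown in DMEM with 10% FBS, penicillin/streptomycin and 1% GlutaMax, were mycoplasma-tested and kept ≤4 weeks. Cells were seeded at 2500 per well and treated after 24 h, with six wells per dose, against a 0.1% DMSO vehicle. CellTiter-Glo 2.0 luminescence was read at 72 h. IC50 came from a log(inhibitor) vs normalized response least-squares fit of % viability relative to DMSO.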

Structure (SMILES) | MIC [1] | MIC [2] | MIC [3] | IC50 [4]
C=Cc1cc(OC)c2c(c1)c(=O)oc1c2cc(OC)c2c(O)ccc([C@@H]3O[C@H](C)[C@H](O)[C@H](N(C)C)[C@H]3O)c21 | 0.006 µg/mL (≈ 0.0115 µM) | 3.1 µg/mL (≈ 5.94 µM) | 0.78 µg/mL (≈ 1.5 µM) | 81 nM
C=Cc1cc(OC)c2c(c1)c(=O)oc1c2cc(OC)c2c(O)ccc([C@@H]3O[C@H](C)[C@H](O)[C@H](N(C)C(C)=O)[C@H]3O)c21 | 0.006 µg/mL (≈ 0.0109 µM) | 50 µg/mL (≈ 91 µM) | 13 µg/mL (≈ 23.7 µM) | 1700 nM
C=Cc1cc(OC)c2c(c1)c(=O)oc1c2cc(OC)c2c(O)ccc([C@@H]3O[C@H](C)[C@H](O)[C@H](OC(C)=O)[C@H]3O)c21 | 0.006 µg/mL (≈ 0.0112 µM) | > 100 µg/mL | 6.3 µg/mL (≈ 11.7 µM) | 370 nM
C=Cc1cc(OC)c2c(c1)c(=O)oc1c2cc(OC)c2c(O)ccc([C@@H]3O[C@H](C)[C@H](OC(C)=O)[C@H](O)[C@H]3O)c21 | 0.003 µg/mL (≈ 0.00559 µM) | 50 µg/mL (≈ 93.2 µM) | 6.3 µg/mL (≈ 11.7 µM) | 5100 nM
C=Cc1cc(OC)c2c(c1)c(=O)oc1c2cc(OC)c2c(O)ccc([C@@H]3O[C@H](C)[C@H](O)[C@H](NC(=O)OC)[C@H]3O)c21 | 0.012 µg/mL (≈ 0.0218 µM) | 25 µg/mL (≈ 45.3 µM) | 6.3 µg/mL (≈ 11.4 µM) | 710 nM
C=Cc1cc(OC)c2c(c1)c(=O)oc1c2cc(OC)c2c(O)ccc([C@@H]3O[C@H](C)[C@H](O)[C@H](NC(C)=O)[C@H]3O)c21 | 0.1 µg/mL (≈ 0.187 µM) | > 13 µg/mL | 13 µg/mL (≈ 24.3 µM) | > 10000 nM
C=Cc1cc(OC)c2c(c1)c(=O)oc1c2cc(OC)c2c(O)ccc([C@@H]3O[C@H](C)[C@H](O)C[C@H]3O)c21 | 0.1 µg/mL (≈ 0.209 µM) | 50 µg/mL (≈ 104 µM) | 6.3 µg/mL (≈ 13.2 µM) | > 10000 nM
C=Cc1cc(OC)c2c(c1)c(=O)oc1c2cc(OC)c2c(O)ccc([C@@H]3O[C@H](C)[C@H](O)[C@H](NC)[C@H]3O)c21 | 0.049 µg/mL (≈ 0.0965 µM) | 6.3 µg/mL (≈ 12.4 µM) | 0.78 µg/mL (≈ 1.54 µM) | 53 nM
C=Cc1cc(OC)c2c(c1)c(=O)oc1c2cc(OC)c2c(O)ccc([C@@H]3O[C@H](C)[C@H](O)[C@H](N(C)C(=O)OC)[C@H]3O)c21 | 0.003 µg/mL (≈ 0.0053 µM) | 50 µg/mL (≈ 88.4 µM) | 6.3 µg/mL (≈ 11.1 µM) | 550 nM
CCc1cc(OC)c2c(c1)c(=O)oc1c2cc(OC)c2c(O)ccc([C@@H]3O[C@H](C)[C@H](O)[C@H](N(C)C)[C@H]3O)c21 | 0.78 µg/mL (≈ 1.49 µM) | > 100 µg/mL | 25 µg/mL (≈ 47.7 µM) | > 10000 nM
COc1cc2c(oc(=O)c3cc(C)cc(OC)c32)c2c([C@@H]3O[C@H](C)[C@H](O)[C@H](N(C)C)[C@H]3O)ccc(O)c12 | 1.6 µg/mL (≈ 3.14 µM) | > 100 µg/mL | 100 µg/mL (≈ 196 µM) | 3600 nM
C=Cc1cc(OC)c2c(c1)c(=O)oc1c2cc(OC)c2c(O)ccc([C@@H]3O[C@H](C)[C@H](OC(C)=O)[C@H](N(C)C)[C@H]3O)c21 | 0.39 µg/mL (≈ 0.692 µM) | 13 µg/mL (≈ 23.1 µM) | 0.39 µg/mL (≈ 0.692 µM) | 42 nM
C=Cc1cc(O)c2c(c1)c(=O)oc1c2cc(OC)c2c(O)ccc([C@@H]3O[C@H](C)[C@H](O)[C@H](N(C)C)[C@H]3O)c21 | 0.39 µg/mL (≈ 0.768 µM) | > 13 µg/mL | 13 µg/mL (≈ 25.6 µM) | > 10000 nM
COc1cc2c(oc(=O)c3cc([C@H](C)O)cc(OC)c32)c2c([C@@H]3O[C@H](C)[C@H](O)[C@H](N(C)C)[C@H]3O)ccc(O)c12 | 13 µg/mL (≈ 24.1 µM) | > 13 µg/mL | > 13 µg/mL | > 10000 nM
C=Cc1cc(OC)c2c(c1)c(=O)oc1c2cc(OC)c2c(O)ccc([C@@H]3O[C@H](C)[C@H](O)[C@H](O)[C@H]3OC(C)=O)c21 | 0.049 µg/mL (≈ 0.0913 µM) | > 100 µg/mL | > 25 µg/mL | 870 nM
C=Cc1cc(OC)c2c(c1)c(=O)oc1c2cc(OC)c2c(O)ccc([C@@H]3O[C@H](C)[C@H](O)[C@H](O)[C@H]3O)c21 | 0.006 µg/mL (≈ 0.0121 µM) | 3.1 µg/mL (≈ 6.27 µM) | 13 µg/mL (≈ 26.3 µM) | 3600 nM
